Measurements taken from ChEMBL document CHEMBL1154873, “Synthesis and evaluation of the alpha-glucosidase inhibitory activity of 3-[4-(phenylsulfonamido)benzoyl]-2H-1-benzopyran-2-one derivatives” (Eur J Med Chem, 2010).

Assay: inhibition of yeast alpha-glucosidase pretreated for 10 mins before maltose challenge measured after 10 mins
Set-up: species or system Saccharomyces cerevisiae
How it was run: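 0.02 U α-glucosidase with compound in 67 mM potassium phosphate, pH 6.8, preincubated 37 °C 10 min. 0.1 M maltose added, then room temperature 10 min. Glucose detected colorimetrically at A490 against no-compound and no-enzyme/no-compound blanks. Compounds giving over 50% inhibition were retested at eight threefold-diluted concentrations in duplicate, and IC50 was derived by curve fitting.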

Compound	IC50 [µM]
O=C(c1ccc(NS(=O)(=O)c2ccccc2)cc1)c1cc2cc(Cl)ccc2oc1=O	> 30
COc1cc2cc(C(=O)c3ccc(NS(=O)(=O)c4ccccc4)cc3)c(=O)oc2cc1OC	> 30
Cc1ccc(S(=O)(=O)Nc2ccc(C(=O)c3cc4cc(Br)ccc4oc3=O)cc2)cc1	> 30
O=C(c1ccc(NS(=O)(=O)c2ccccc2)cc1)c1cc2ccc(O)cc2oc1=O	5.77
Cc1ccc(S(=O)(=O)Nc2ccc(C(=O)c3cc4cc(Br)cc(Br)c4oc3=O)cc2)cc1	7.73
Cc1ccc(S(=O)(=O)Nc2ccc(C(=O)c3cc4cc(C(C)(C)C)cc(C(C)(C)C)c4oc3=O)cc2)cc1	10.1
COc1ccc2cc(C(=O)c3ccc(NS(=O)(=O)c4ccc(C)cc4)cc3)c(=O)oc2c1	> 30
O=C(c1ccc(NS(=O)(=O)c2ccccc2)cc1)c1cc2cc(Br)ccc2oc1=O	> 30
O=C(c1ccc(NS(=O)(=O)c2ccccc2)cc1)c1cc2cc(Br)cc(Br)c2oc1=O	> 30
CC(C)(C)c1cc(C(C)(C)C)c2oc(=O)c(C(=O)c3ccc(NS(=O)(=O)c4ccccc4)cc3)cc2c1	7.13
COc1ccc2cc(C(=O)c3ccc(NS(=O)(=O)c4ccccc4)cc3)c(=O)oc2c1	> 30
Cc1ccc(S(=O)(=O)Nc2ccc(C(=O)c3cc4cc(Cl)ccc4oc3=O)cc2)cc1	26.7
O=C(c1ccc(NS(=O)(=O)c2ccccc2)cc1)c1cc2cc(F)ccc2oc1=O	7.18

These reach a lower IC50. Values come first.

IC50 [µM]	Compound
3.28	O=C(c1ccc(NS(=O)(=O)c2ccccc2)cc1)c1cc2ccccc2oc1=O
1.12	Cc1ccc(S(=O)(=O)Nc2ccc(C(=O)c3cc4ccc(O)cc4oc3=O)cc2)cc1
3.58	Cc1ccc(S(=O)(=O)Nc2ccc(C(=O)c3cc4ccccc4oc3=O)cc2)cc1
4.6	Cc1ccc(S(=O)(=O)Nc2ccc(C(=O)c3cc4cc(F)ccc4oc3=O)cc2)cc1
0.347	CCN(CC)c1ccc2cc(C(=O)c3ccc(NS(=O)(=O)c4ccc(C)cc4)cc3)c(=O)oc2c1
0.0645	COc1cc2cc(C(=O)c3ccc(NS(=O)(=O)c4ccc(C)cc4)cc3)c(=O)oc2cc1O
5.59	COc1cc2cc(C(=O)c3ccc(NS(=O)(=O)c4ccc(C)cc4)cc3)c(=O)oc2cc1OC
0.294	CCN(CC)c1ccc2cc(C(=O)c3ccc(NS(=O)(=O)c4ccccc4)cc3)c(=O)oc2c1
0.199	COc1cc2cc(C(=O)c3ccc(NS(=O)(=O)c4ccccc4)cc3)c(=O)oc2cc1O
